HSF1 activator: increases HSF-1 driven luciferase reporter signal | NIH3T3-HGL HSF-1 luciferase reporter, MG132, 8 h; 100% = twice DMSO control signal | activation, % at 9 µM | 300,000 compounds, 1.7% hits | AID 504408;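 active = mean replicate activation of at least 50% with a set share of replicates each reaching 50%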;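 also: 0% = median of the neutral control wells and 100% = twice that signal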
Hsp70 activator: Hsp70 transcriptional activation, primary screen. HeLa Hsp70 promoter luciferase reporter, luminescence; scaled: vehicle 0, proteasome-inhibitor control 100%. activation, % at 10 µM. 200,000 compounds, 0.04% hits;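 active = activation above the mean across all tested compounds plus 3 SD, cutoff set per campaign, cut at about 5.5% in these data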;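 also: 100% = MG132 at 30 µM as the positive control and 0% = DMSO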
L major viab: inhibitors of Leishmania major promastigote growth. Leishmania major promastigotes, resazurin fluorescence viability. inhibition, % at 10 µM. 200,000 compounds, 9% hits; in the data active = inhibition above about 50%;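 also: promastigotes grown with compound for 44 hours at 28 °C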
T cruzi repl: blocks replication of Trypanosoma cruzi; T. cruzi beta-gal in NIH3T3, luminescence, 90 h; inhibition, % (test concentration not listed); 300,000 compounds, 1.4% hits; AID 1885;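 active = mean inhibition across valid replicates above about 55%, limit read from the data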;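 also: signal also drops with host cell toxicity which is not excluded here; 0% = plate median of DMSO wells and 100% = zero luminescence signal; higher percent means less beta-gal luminescence so fewer parasites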
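System: NIH/3T3 fibroblasts plus reporter T. cruzi. Medium: DMEM plus 2% FBS. Probe or stimulus: 5000 reporter trypomastigotes per well. Compound: single 50 nL compound addition per well in DMSO. Incubation: co-culture of at least 90 h after 3 h attachment. Detection: GalScreen β-gal luminescence, detergent lysis, 60 min. Evaluation: parasite load inhibition, %.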
HSF1 inh: HSF1 inhibition; NIH3T3-HGL HSE-luciferase, MG132-induced, luminescence 8 h; stronger effect = lower value; activity change, negative = inhibition, % at 7.5 µM (by protocol); 300,000 compounds, 0.77% hits;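 active = more than half of replicate wells show activity change below -50%, luminescence cut by over half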;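 also: luciferase reports HSF-1 transcriptional activity via heat shock element; 0% = median of DMSO wells and -100% = zero luminescence signal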
Active calls of the source: *; . = no result given. The entries come from a sample that favours hits as a whole.

SMILES	HSF1 activator	Hsp70 activator	L major viab	T cruzi repl	HSF1 inh
C=CCNC(=O)c1onc(CCl)c1C(=O)OC	-40.2	-0.2	100.7*	-10.1	-22.0
Cc1nc(Cl)c(C(=O)NCCc2ccccc2)c(C)c1[N+](=O)[O-]	1.7	.	.	-5.7	3.5
CN(C)/N=C/c1c(O)ccc2ccccc12	0.4	0.3	-5.6	-11.0	2.2
O=S(=O)(c1ccc(Br)cc1)c1cnc2ccccc2n1	30.4	-0.3	84.4*	-56.7	16.6
COc1cc(NC(=O)COC(=O)/C=C/c2c(C)nn(-c3ccc(F)cc3)c2Cl)cc(OC)c1	15.0	-0.5	64.3*	60.0*	9.6
CC(Oc1ccc2ccc(=O)oc2c1)C(=O)c1ccccc1 (stereo not given)	-9.5	-0.1	68.9*	-1.8	0.9
COc1ccc(-c2nc(CSCC(=O)NC3CCCC3)c(C)o2)cc1OC	-4.3	.	.	2.5	-0.2
C/C(=N/NC(=O)c1ccco1)c1ccc(NC(=O)c2ccc(F)cc2)cc1	42.5	0.0	-1.5	0.9	20.5
O=C(Cn1ccc2cc(S(=O)(=O)N3CCCC3)ccc21)NCc1ccco1	3.1	.	.	23.5	2.0
COc1cnc(-c2ccccn2)nc1Oc1ccc(F)cc1F	.	0.0	37.2	-5.6	.
CCc1ccc(OCC(=O)N2CCc3ccccc32)cc1	65.3*	.	.	17.2	23.8
O=C(CCCc1ccccc1)N1CCN(c2ccc([N+](=O)[O-])cc2)CC1	-4.2	0.0	58.4*	2.5	1.6
C/C(=N\Nc1nc2ccccc2[nH]1)c1ccc(N2CCOCC2)cc1	31.6	0.0	100.4*	24.5	3.4
CCOc1cccc(CNCc2cccnc2)c1OCc1ccccc1	12.3	-0.1	15.1	-7.3	-0.4
CN1CCN(C2Cc3cc(F)ccc3Sc3ccc(Cl)cc32)CC1 (stereo not given)	7.1	.	.	33.8	0.8
Cc1c(C(=O)N/N=C/c2ccc(N3CCOCC3)cc2)nc2ccccn12	39.8	-0.3	1.3	-2.9	10.5
CCc1cc2c(NCc3ccccc3)nc(C)nc2s1	13.2	.	.	19.8	2.9
CCN(CC)c1ccc(S(=O)(=O)N(CC)CC)cc1NC(=O)C1CCCC1	19.8	-0.4	61.0*	12.0	7.4
COc1cccc(CC2(CO)CCCN(Cc3ccc(-c4ccco4)cc3)C2)c1 (stereo not given)	13.8	-0.1	19.4	57.7*	0.5
CCn1c(SCC(=O)NNC(=O)c2ccc(C)cc2)nnc1C1CC1	38.6	.	.	-6.5	-5.3
O=C(c1ccccc1)c1ccc(OCCCN2CCCC2)cc1	3.0	-0.3	99.0*	54.7*	1.4
OCCNCc1cc(Br)ccc1OCc1ccc(Cl)cc1Cl	16.6	-0.3	100.6*	15.7	2.3
Cc1nnn(C23CC4CC(CC(CC(=O)Nc5ccc(C)c(Cl)c5)(C4)C2)C3)n1	50.0	-0.3	94.9*	49.6	9.2
O=C(CSc1nc2ccccc2n1S(=O)(=O)c1ccccc1)N1CCCCC1	-57.5	0.1	8.9	-3.0	-56.0*
O=C(CNCc1ccc(F)cc1)Nc1ccccc1[N+](=O)[O-]	8.1	-0.1	-4.6	-12.6	2.3
SMILES	HSF1 activator	Hsp70 activator	L major viab	T cruzi repl	HSF1 inh
Cc1cccc(C(=O)NCC(=O)N2CC(=O)Nc3ccccc32)c1	-63.0	0.0	-2.7	-1.2	-51.4*
C/C(N)=C(/C#N)C(=O)CSc1nnc(-c2ccc(OC(F)F)cc2)o1	78.0*	0.7	1.4	-2.3	46.5
CCc1nc(SCC(=O)NC2CC2)c2c(C)c(C)sc2n1	17.8	.	.	9.7	6.4
Cc1nn(-c2ccccc2)c(N2CCCC2)c1/C=N/NC(=S)Nc1ccccc1C(F)(F)F	-20.0	-0.3	99.1*	42.9	-12.7
Cc1cccc(NC(=O)c2ccc(C3SCC(=O)N3CCc3ccccc3)cc2)c1 (stereo not given)	.	-0.2	96.3*	-3.3	.
COC(=O)c1cc(NC(=O)c2cc(-c3ccc(Cl)cc3)oc2C(F)(F)F)ccc1N1CCOCC1	15.2	.	.	62.8*	5.9
CC(C)(C)NC(=O)c1ccc(COc2ccccc2Br)o1	7.1	-0.2	78.2*	4.1	2.1
COc1ccc(-n2sc3c(c2=S)-c2cc(OC)ccc2NC3(C)C)cc1	4.9	-0.2	7.3	32.4	-3.3
CCc1ccccc1NC(=O)C1CCCN1C(=O)Nc1ccc(C)cc1 (stereo not given)	-2.5	.	.	-10.7	-4.3
O=c1ccc(-c2ccc(S(=O)(=O)Nc3cccc([N+](=O)[O-])c3)s2)n[nH]1	22.2	.	.	-0.4	-2.1
CN1CCN(C(=S)c2cn(Cc3ccc(F)cc3)c3ccccc23)CC1	24.3	-0.4	51.4*	-0.8	14.8
CC(NC(=O)C12CC3CC(CC(C3)C1)C2)C(=O)N/N=C/C1=C(N2CCOCC2)C(=C\c2ccccc2)/CC1 (stereo not given)	14.9	-0.5	100.3*	42.4	-4.7
Cc1[nH]n(C(N)=S)c(=O)c1N=Nc1cc(-c2ccc(Br)cc2)[nH]n1	27.1	-0.2	56.5*	-24.2	14.0
CC(NCc1ccncc1)C12CC3CC(CC(C3)C1)C2 (stereo not given)	2.5	-0.1	68.5*	62.6*	-5.8
CCc1c(C)nc2cc(-c3ccc(OC)c(OC)c3)nn2c1NCC1CC1	2.0	-0.1	100.6*	20.1	-3.3
Cc1csc(NC(=O)c2cc(-c3ccccc3)nc3ccccc23)n1	-6.9	-0.5	22.0	18.6	4.8
OCCN1CCN(c2cc(-c3ccccc3)c3ccccc3n2)CC1	-7.3	-0.2	68.7*	34.6	9.0
C=C1SC(Nc2c(C)cc(C)cc2C)=NC12CCCCC2	-56.9	.	.	67.5*	-45.9
CN1CCN(NS(=O)(=O)c2ccc(Cl)s2)CC1	-6.6	-0.2	55.4*	-14.9	-5.2
Cc1ccc(/C=C2/N=C(c3ccccc3)NNC2=O)cc1	7.8	.	.	-2.2	-5.6
C#CCOCCOCCOCCNc1nc(N2CCN(C(=O)C([C@@H](C)CC)n3cc(C(N)COC(=O)C(F)(F)F)nn3)CC2)nc(N2CCN(C(=O)[C@H](CCCCN)n3cc(C(N)[C@H](C)CC)nn3)CC2)n1 (stereo not given in full)	-5.3	.	.	-23.8	-3.5
Cc1ccc(S(=O)(=O)Nc2cc(C)cn(Cc3ccc(F)cc3)c2=O)cc1	16.7	.	.	-4.1	8.1
S=c1[nH]nc(-c2ccncc2)n1/N=C/C(Cl)=C\c1ccccc1	78.1*	-0.1	53.1*	-21.1	39.5
CCOC(=O)CN1N=C(c2ccc(Cl)s2)CSC1=O	-0.5	0.3	36.6	9.5	-2.6
N#Cc1ccccc1NC(=O)CNc1ccccc1N1CCCCC1	0.2	-0.2	71.3*	-7.5	-7.3
CCc1ccccc1Nc1nc2ccccc2n1CC	13.0	0.1	72.1*	16.7	11.8
COc1ccc(C(=O)/C=C/c2cccc(OCc3ccccc3)c2)cc1CSCC(=O)O	23.3	.	.	5.6	12.9
C=CCc1cc(C=O)cc(OC)c1OCc1c(Cl)cccc1Cl	1.5	-0.2	79.2*	-7.1	19.7
Cc1ccc(C)c(N2CCN(C(=O)CCCN3C(=S)NC(C)(C)CC3C)CC2)c1 (stereo not given)	5.1	-0.3	44.8	43.1	-3.4
c1ccc(-n2nnnc2Oc2ccc(-c3nnco3)cc2)cc1	-75.3	0.2	-15.0	-10.7	-69.9*

Source: PubChem
